In the library only some 10% were active in any assay of this set; here they are far more common.
PMI act satM6P = PMI (human) activation, high substrate; AID 1216; coupled PMI enzyme assay, resazurin fluorescence, 20 min; active compounds read high; 1 = untreated enzyme, 0 = substrate-free blank; 190,000 tested, 0.34% active; activation factor at 20 µM; P34949;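 active = activation factor of 2 or more at 20 µM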
Target sequence (P34949 whole entry, looked up): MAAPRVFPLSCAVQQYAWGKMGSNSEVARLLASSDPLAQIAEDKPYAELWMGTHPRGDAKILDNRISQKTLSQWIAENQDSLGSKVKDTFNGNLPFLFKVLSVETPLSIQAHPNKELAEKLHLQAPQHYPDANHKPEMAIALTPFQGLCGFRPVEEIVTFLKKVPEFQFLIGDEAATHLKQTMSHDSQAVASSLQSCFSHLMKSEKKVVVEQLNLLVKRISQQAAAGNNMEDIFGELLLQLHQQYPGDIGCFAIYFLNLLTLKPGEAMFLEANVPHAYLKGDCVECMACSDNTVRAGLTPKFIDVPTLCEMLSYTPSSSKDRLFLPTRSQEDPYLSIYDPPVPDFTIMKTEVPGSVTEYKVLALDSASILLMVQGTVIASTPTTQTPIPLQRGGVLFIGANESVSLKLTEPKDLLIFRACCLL
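Test system: human PMI in coupled enzyme assay; Input: PMI at 15 ng/mL final; Medium: HEPES buffer, pH 7.4; Schedule: 20 min incubation at room temperature; Technique: resorufin fluorescence at Ex 544/Em 590 nm; Compound: 20 µM single dose; Probe or stimulus: Near-saturating mannose-6-phosphate, 1.0 mM.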
WT yeast gro inh = growth inhibition of WT yeast, mitochondrial fusion screen; mitochondrial fusion phenotypic screen, WT strain; inhibition, % at 10 µM; 190,000 tested, 2.1% active; in the data active = inhibition above about 58%; tested in S. cerevisiae
Diaphorase act = activates diaphorase or chemically reduces, flagging diaphorase assay artifacts. 190,000 tested, 0.005% active. activation factor at 20 µM. Diaphorase/resazurin coupled assay, resorufin fluorescence, 16 min; active compounds read high; 1 = vehicle wells, 0 = NADH-free wells;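 active = diaphorase activity raised at least twofold by the compound at 20 µM; inactive = activation factor below 2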
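System – purified diaphorase enzyme from Clostridium kluyveri · Input – enzyme 0.07 U/mL final · Also added – final NADH 0.114 mM, resazurin 0.1 mM · Measured by – fluorescence of resorufin, 544 nm excitation, 590 nm emission · Timing – 16 min enzyme reaction, ambient temperature · Measure – resorufin increase flagging diaphorase activators or reducers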
L major viab = Leishmania major promastigote growth inhibition; AID 1063; Leishmania major promastigotes, resazurin fluorescence viability; 200,000 tested, 9% active; inhibition, % at 10 µM; in the data active = inhibition above about 50%;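 also: promastigotes grown with compound for 44 hours at 28 °C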
PMI act = phosphomannose isomerase (human) activation | AID 1214 | 190,000 tested, 0.005% active | P34949 | activation factor at 20 µM | purified human PMI, coupled resazurin fluorescence, 20 min; active compounds read high; 1 = vehicle control, 0 substrate-free wells;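 active = activation factor of 2 or more at 20 µM, relative to plate controls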
* marks the source's active call; other numbers are inactive results; nt = no result given.

SMILES	PMI act satM6P	WT yeast gro inh	Diaphorase act	L major viab	PMI act
Cn1c(=O)oc2cc(S(=O)(=O)Nc3ccc4c(c3)OCO4)ccc21	0.8	-1.3	0.7	66.1*	1
COc1ccc(/C=C/C(=O)c2ccccc2O)cc1CN1CCOCC1	1	-8.1	0.9	23.9	1
Cc1ccc(NC(=O)CN(C)C(=O)/C=C/c2cccs2)cc1	1	-10.3	0.9	-3.2	0.9
CC1CCN(CCCNC(=O)c2n[nH]c(=O)c3ccccc23)CC1	1	-9.7	1	0.1	1
CCOC(=O)COc1cc(-n2c(=S)[nH]c3cc(OC)c(OC)cc3c2=O)c(Cl)cc1Cl	0.8	-3.3	0.8	-9.9	0.9
O=C(OCC(=O)N1CCCC1)c1ccc(S(=O)(=O)Nc2ccccc2)cc1	1	-16.5	0.8	-3.7	1.1
Oc1[nH]c2ccccc2c1N=Nc1nc2ccccc2s1	1	12.1	0.9	-1.3	1
CCCCNC(=O)CCn1c(=O)c2ccccc2n(Cc2ccccc2C)c1=O	1.1	-19.2	0.9	8.8	1
Cc1cc(C)nc(/N=C(/NC(=O)Nc2cccc(Cl)c2)Nc2ccccc2)n1	0.9	14.0	0.9	-3.4	0.8
CC(C)N1C(=O)S/C(=C/c2ccc(Sc3nc4ccccc4[nH]3)o2)C1=O	0.9	25.4	0.8	83.2*	0.7
CCN1CCN(C2=CC3=CC(=C(C#N)C#N)CCC3CC2)CC1 (centres undefined)	0.4	22.1	0.8	87.6*	0.7
COC(=O)C1=CN(Cc2ccc(OC)cc2)C=C(C(=O)OC)C1c1ccsc1	1	14.6	0.8	100.2*	0.9
Cc1ccc2nc(NC(=O)C3CCN(S(=O)(=O)c4cc([N+](=O)[O-])ccc4Cl)CC3)sc2c1	0.8	5.5	0.7	99.2*	1
OCCN(CCO)CC(O)COc1ccc(C23CC4CC(CC(C4)C2)C3)cc1 (centres undefined)	1	95.5*	0.9	100.3*	1
Cc1ccc(OCC(=O)N2CCCCCC2)c(C)c1	1	15.0	0.9	1.9	0.9
CC1CC(NC(=O)CCn2c(=O)oc3ccccc32)CC(C)(C)C1 (centres undefined)	1	2.5	0.9	99.4*	1
O=C(CSc1nnc2c(n1)[nH]c1ccccc12)OCc1ccccc1	0.9	2.3	0.9	79.3*	0.9
Cc1cc(C)n(-c2nnc(C)n2/N=C/c2ccco2)n1	1	-8.7	0.7	-1.6	0.9
O=C(Nc1ccc([N+](=O)[O-])cn1)C1CC2CCC1C2 (centres undefined)	1	-2.9	1	-4.2	1.1
CC(C)=CCN1CCN(CCC2=C(C)CCCC2(C)C)CC1CCO (centres undefined)	1.1	14.8	1	80.2*	1
Cc1ccc(S(=O)(=O)c2c(N)n(NC(=O)c3ccco3)c3nc4ccccc4nc23)cc1	1.4	1.1	0.8	-7.3	1.6
CCOc1ccccc1-n1c(SCC(=O)Nc2nccs2)nnc1-c1ccoc1C	0.9	-10.8	0.8	73.0*	0.9
COc1cccc(-c2cc3nc(-c4ccccc4)cc(N4CCCC(O)C4)n3n2)c1 (centres undefined)	0.8	69.2*	0.8	21.4	0.8
O=C(C1=C[C@H](c2coc3ccccc3c2=O)C[C@H](OCCCCO)O1)N1CCOCC1	1.1	4.0	0.9	-6.9	1
O=C(NC(Cc1c[nH]c2ccccc12)C(=O)O)c1ccc(Br)cc1 (centres undefined)	1.1	-16.4	1.1	-6.0	1.1
SMILES	PMI act satM6P	WT yeast gro inh	Diaphorase act	L major viab	PMI act
CNCCCC1Sc2ccccc2Oc2ccccc21 (centres undefined)	1.2	7.5	1	100.4*	1.1
COc1ccc(C2SCCN2C(=S)Nc2cccc(C(F)(F)F)c2)cc1 (centres undefined)	0.9	22.8	0.8	96.2*	0.8
O=C(NCCCN1CCCC1)c1ccc(CSCc2cccc(Cl)c2)o1	0.9	-14.1	0.9	98.5*	1
CCCn1nnc(NC(=O)c2cccc(Cl)c2)n1	0.9	1.8	0.9	-3.9	0.9
COc1ccc(OCC(=O)N/N=C(\C)CC(=O)Nc2cccc([N+](=O)[O-])c2)cc1	1.1	-15.1	1	-1.0	1.1
COc1cccc2sc(Nc3nc4ccc(NC(C)=O)cc4s3)nc12	1.2	2.9	1.3	85.4*	1.2
Cc1occc1C(=O)N/N=C/C1=C(N2CCOCC2)C(=C\c2ccc(Cl)cc2Cl)/CC1	1	1.9	0.8	92.9*	1
CSC1=NC(C)(C)C=C(/C=C/c2ccc(Cl)cc2Cl)N1	0.8	68.0*	0.8	71.7*	0.9
O=C(NCCOc1nc(N2CCCCC2)nc(N2CCCCC2)n1)Nc1ccccc1	0.9	12.6	0.8	37.4	0.9
CCOC(=O)C1=C(O)C(=O)N(Cc2ccccc2)CC1	1	-10.9	0.8	-4.5	1
CCCC(=O)Nc1ccc(Cc2ccc(NC(=O)CCC)c(C(=O)O)c2)cc1C(=O)O	1	-7.0	0.8	-10.9	1
CCC(C)(C(=O)NC1CCCC1)N(Cc1cccs1)C(=O)c1ccccn1 (centres undefined)	0.4	-12.2	0.7	-4.3	0.5
Cc1cc(C)nc(Sc2nc(C)nc3c2oc2ccccc23)n1	0.9	11.5	0.9	71.8*	0.9
CCC(C)NCCCOc1ccc(C)cc1OC (centres undefined)	1.1	-10.4	0.9	0.6	1
O=C(Nc1cccs1)Nc1ccccc1Br	1.1	18.9	0.9	-1.0	1
CCN(CC)S(=O)(=O)c1ccc(NC(=O)C2c3ccccc3Oc3ccccc32)cc1	0.9	2.1	0.8	5.2	0.8
CNC(=S)N1N=C(c2ccc(C)cc2)CC1c1ccc(Br)cc1 (centres undefined)	0.9	58.3*	0.9	100.2*	0.9
COC(=O)C(NC(=O)c1ccccc1C)(Nc1ncc(S(=O)(=O)c2ccc([N+](=O)[O-])cc2)s1)C(F)(F)F (centres undefined)	0.9	2.9	0.8	9.4	0.8
Clc1ccccc1Cn1c(/C=C/c2ccco2)nc2ccccc21	1.5	78.1*	0.8	46.7	1.3
O=C(CN1CCCCCCC1)NC(=O)NC1CCCCC1	1.1	-5.7	1	57.5*	1
O=[N+]([O-])c1ccc(/C=N/N=C/c2ccc([N+](=O)[O-])o2)o1	0.8	31.0	0.6	100.4*	1.1
O=C(Nc1ccccc1)NC1CCCc2ccccc21 (centres undefined)	0.9	9.2	0.9	8.0	0.9
O=C(O)c1cc(NS(=O)(=O)c2ccc(N3CCCCC3)c([N+](=O)[O-])c2)cc(C(=O)O)c1	0.9	-6.5	0.8	77.5*	0.9
Cc1cccc(NC(=S)N(CCN(C)C)C(C)c2cccnc2)c1 (centres undefined)	1.1	-1.1	1	15.6	1.1
CN(C)CC(C)(C)CNS(=O)(=O)CC12CCC(CC1=O)C2(C)C (centres undefined)	1.1	nt	0.9	-6.5	1
COc1ccc(S(=O)(=O)N2CCCC2C(=O)Nc2nc3c(s2)CCCC3)cc1 (centres undefined)	1	-9.8	0.9	89.7*	0.9
CCOc1ccc(CSCCNC(=S)Nc2ccccc2)cc1	0.8	71.1*	0.7	11.4	0.9
